Assay results reported in ChEMBL document CHEMBL3046780, “Syntheses and herbicidal activity of new triazolopyrimidine-2-sulfonamides as acetohydroxyacid synthase inhibitor” (Bioorg Med Chem, 2010).
pKi: −log10 of the molar value.

Assays:
Eclipta prostrata [1] = experiment: Post-emergence herbicidal activity against Eclipta prostrata assessed as growth inhibition at 150 g ai/ha measured 15 days post compound treatment under green house conditions; assay type: functional; conditions: 360 h, read-out: GI
Summary of the method: (§1)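 Compounds formulated as 100 g/L emulsifiable concentrate (DMF solvent, Tween-80 emulsifier), diluted with water, sprayed post-emergence on pot-grown weeds in clay soil (pH 6.5, 1.6% organic matter). Seeds sown 1-3 cm deep, grown at 15-30 °C. Dicots were treated at the 2-leaf stage and monocots at the 1-leaf stage. Untreated and DMF-treated controls were included. Injury was rated visually 15 days after treatment.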

Cyperus iria [2] = experiment: Post-emergence herbicidal activity against Cyperus iria assessed as growth inhibition at 150 g ai/ha measured 15 days post compound treatment under green house conditions; assay type: functional; conditions: 360 h, read-out: GI; summary of the method: as §1
Cerastium arvense [3] = experiment: Post-emergence herbicidal activity against Cerastium arvense assessed as growth inhibition at 37.5 g ai/ha measured 15 days post compound treatment under green house conditions; assay type: functional; conditions: 360 h, read-out: GI; summary of the method: as §1
Cyperus iria [4] = experiment: Post-emergence herbicidal activity against Cyperus iria assessed as growth inhibition at 75 g ai/ha measured 15 days post compound treatment under green house conditions; assay type: functional; conditions: 360 h, read-out: GI; summary of the method: as §1
Amaranthus retroflexus [5] = experiment: Post-emergence herbicidal activity against Amaranthus retroflexus assessed as growth inhibition at 150 g ai/ha measured 15 days post compound treatment under green house conditions; assay type: functional; conditions: 360 h, read-out: GI; summary of the method: as §1
Cerastium arvense [6] = experiment: Post-emergence herbicidal activity against Cerastium arvense assessed as growth inhibition at 150 g ai/ha measured 15 days post compound treatment under green house conditions; assay type: functional; conditions: 360 h, read-out: GI; summary of the method: as §1
Galium aparine [7] = experiment: Post-emergence herbicidal activity against Galium aparine assessed as growth inhibition at 75 g ai/ha measured 15 days post compound treatment under green house conditions; assay type: functional; conditions: 360 h, read-out: GI; summary of the method: as §1
Rumex acetosa [8] = experiment: Post-emergence herbicidal activity against Rumex acetosa assessed as growth inhibition at 75 g ai/ha measured 15 days post compound treatment under green house conditions; assay type: functional; conditions: 360 h, read-out: GI; summary of the method: as §1
Chenopodium album [9] = experiment: Post-emergence herbicidal activity against Chenopodium album assessed as growth inhibition at 75 g ai/ha measured 15 days post compound treatment under green house conditions; assay type: functional; conditions: 360 h, read-out: GI; summary of the method: as §1
Amaranthus retroflexus [10] = experiment: Post-emergence herbicidal activity against Amaranthus retroflexus assessed as growth inhibition at 75 g ai/ha measured 15 days post compound treatment under green house conditions; assay type: functional; conditions: 360 h, read-out: GI; summary of the method: as §1
Galium aparine [11] = experiment: Post-emergence herbicidal activity against Galium aparine assessed as growth inhibition at 150 g ai/ha measured 15 days post compound treatment under green house conditions; assay type: functional; conditions: 360 h, read-out: GI; summary of the method: as §1
Polygonum humifusum [12] = experiment: Post-emergence herbicidal activity against Polygonum humifusum assessed as growth inhibition at 150 g ai/ha measured 15 days post compound treatment under green house conditions; assay type: functional; conditions: 360 h, read-out: GI; summary of the method: as §1
Echinochloa crus-galli = experiment: Post-emergence herbicidal activity against Echinochloa crus-galli (barnyard grass) assessed as growth inhibition at 150 g ai/ha measured 15 days post compound treatment under green house conditions; assay type: functional; conditions: 360 h, read-out: GI; summary of the method: as §1
Polygonum humifusum [13] = experiment: Post-emergence herbicidal activity against Polygonum humifusum assessed as growth inhibition at 75 g ai/ha measured 15 days post compound treatment under green house conditions; assay type: functional; conditions: 360 h, read-out: GI; summary of the method: as §1
Eclipta prostrata [14] = experiment: Post-emergence herbicidal activity against Eclipta prostrata assessed as growth inhibition at 75 g ai/ha measured 15 days post compound treatment under green house conditions; assay type: functional; conditions: 360 h, read-out: GI; summary of the method: as §1
Poa annua = experiment: Post-emergence herbicidal activity against Poa annua assessed as growth inhibition at 150 g ai/ha measured 15 days post compound treatment under green house conditions; assay type: functional; conditions: 360 h, read-out: GI; summary of the method: as §1
Chenopodium album [15] = experiment: Post-emergence herbicidal activity against Chenopodium album assessed as growth inhibition at 37.5 g ai/ha measured 15 days post compound treatment under green house conditions; assay type: functional; conditions: 360 h, read-out: GI; summary of the method: as §1
Rumex acetosa [16] = experiment: Post-emergence herbicidal activity against Rumex acetosa assessed as growth inhibition at 37.5 g ai/ha measured 15 days post compound treatment under green house conditions; assay type: functional; conditions: 360 h, read-out: GI; summary of the method: as §1
Digitaria sanguinalis = experiment: Post-emergence herbicidal activity against Digitaria sanguinalis (hairy crabgrass) assessed as growth inhibition at 150 g ai/ha measured 15 days post compound treatment under green house conditions; assay type: functional; conditions: 360 h, read-out: GI; summary of the method: as §1
Polygonum humifusum [17] = experiment: Post-emergence herbicidal activity against Polygonum humifusum assessed as growth inhibition at 37.5 g ai/ha measured 15 days post compound treatment under green house conditions; assay type: functional; conditions: 360 h, read-out: GI; summary of the method: as §1
Brassica juncea = experiment: Post-emergence herbicidal activity against Brassica juncea assessed as growth inhibition at 150 g ai/ha measured 15 days post compound treatment under green house conditions; assay type: functional; conditions: 360 h, read-out: GI; summary of the method: as §1
Amaranthus retroflexus [18] = experiment: Post-emergence herbicidal activity against Amaranthus retroflexus assessed as growth inhibition at 37.5 g ai/ha measured 15 days post compound treatment under green house conditions; assay type: functional; conditions: 360 h, read-out: GI; summary of the method: as §1
[19] = target: T1, Acetolactate synthase, chloroplastic (Arabidopsis thaliana, UniProt P17597)
T1 sequence (P17597 whole entry): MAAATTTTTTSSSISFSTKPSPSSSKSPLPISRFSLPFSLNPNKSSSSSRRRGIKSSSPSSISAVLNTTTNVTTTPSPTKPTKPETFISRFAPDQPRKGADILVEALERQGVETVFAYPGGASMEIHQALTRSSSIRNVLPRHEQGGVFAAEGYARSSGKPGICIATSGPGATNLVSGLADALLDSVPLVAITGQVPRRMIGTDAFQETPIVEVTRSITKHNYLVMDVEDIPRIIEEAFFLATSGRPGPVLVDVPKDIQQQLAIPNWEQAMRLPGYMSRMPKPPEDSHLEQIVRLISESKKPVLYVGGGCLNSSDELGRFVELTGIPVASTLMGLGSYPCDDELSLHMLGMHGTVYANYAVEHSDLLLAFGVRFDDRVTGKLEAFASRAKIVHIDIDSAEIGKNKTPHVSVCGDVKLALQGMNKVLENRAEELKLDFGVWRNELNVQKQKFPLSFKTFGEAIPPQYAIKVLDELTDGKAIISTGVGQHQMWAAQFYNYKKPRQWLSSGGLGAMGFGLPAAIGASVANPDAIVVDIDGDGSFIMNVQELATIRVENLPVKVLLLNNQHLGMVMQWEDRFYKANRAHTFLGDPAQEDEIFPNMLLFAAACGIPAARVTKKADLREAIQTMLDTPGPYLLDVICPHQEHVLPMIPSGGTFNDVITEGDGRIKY

Rumex acetosa [20] = experiment: Post-emergence herbicidal activity against Rumex acetosa assessed as growth inhibition at 150 g ai/ha measured 15 days post compound treatment under green house conditions; assay type: functional; conditions: 360 h, read-out: GI; summary of the method: as §1
Eclipta prostrata [21] = experiment: Post-emergence herbicidal activity against Eclipta prostrata assessed as growth inhibition at 37.5 g ai/ha measured 15 days post compound treatment under green house conditions; assay type: functional; conditions: 360 h, read-out: GI; summary of the method: as §1
Chenopodium album [22] = experiment: Post-emergence herbicidal activity against Chenopodium album assessed as growth inhibition at 150 g ai/ha measured 15 days post compound treatment under green house conditions; assay type: functional; conditions: 360 h, read-out: GI; summary of the method: as §1
Galium aparine [23] = experiment: Post-emergence herbicidal activity against Galium aparine assessed as growth inhibition at 37.5 g ai/ha measured 15 days post compound treatment under green house conditions; assay type: functional; conditions: 360 h, read-out: GI; summary of the method: as §1
Cerastium arvense [24] = experiment: Post-emergence herbicidal activity against Cerastium arvense assessed as growth inhibition at 75 g ai/ha measured 15 days post compound treatment under green house conditions; assay type: functional; conditions: 360 h, read-out: GI; summary of the method: as §1
Cyperus iria [25] = experiment: Post-emergence herbicidal activity against Cyperus iria assessed as growth inhibition at 37.5 g ai/ha measured 15 days post compound treatment under green house conditions; assay type: functional; conditions: 360 h, read-out: GI; summary of the method: as §1

Cc1nc(C(F)(F)F)cc2nc(S(=O)(=O)Nc3c(F)cccc3F)nn12
≥ 80%: inhibition of growth at 150 g/ha (Eclipta prostrata [1]) | inhibition of growth at 75 g/ha (Galium aparine [7]) | inhibition of growth at 75 g/ha (Chenopodium album [9]) | inhibition of growth at 150 g/ha (Galium aparine [11]) | inhibition of growth at 75 g/ha (Eclipta prostrata [14]) | inhibition of growth at 37.5 g/ha (Chenopodium album [15]) | inhibition of growth at 150 g/ha (Brassica juncea)
≥ 90%: inhibition of growth at 150 g/ha (Chenopodium album [22])
50%: inhibition of growth at 37.5 g/ha (Cerastium arvense [3]) | inhibition of growth at 150 g/ha (Cerastium arvense [6]) | inhibition of growth at 75 g/ha (Rumex acetosa [8]) | inhibition of growth at 150 g/ha (Polygonum humifusum [12]) | inhibition of growth at 37.5 g/ha (Rumex acetosa [16]) | inhibition of growth at 150 g/ha (Rumex acetosa [20]) | inhibition of growth at 37.5 g/ha (Eclipta prostrata [21]) | inhibition of growth at 37.5 g/ha (Galium aparine [23]) | inhibition of growth at 75 g/ha (Cerastium arvense [24])
< 50%: inhibition of growth at 150 g/ha (Cyperus iria [2]) | inhibition of growth at 75 g/ha (Cyperus iria [4]) | inhibition of growth at 150 g/ha (Amaranthus retroflexus [5]) | inhibition of growth at 75 g/ha (Amaranthus retroflexus [10]) | inhibition of growth at 150 g/ha (Echinochloa crus-galli) | inhibition of growth at 75 g/ha (Polygonum humifusum [13]) | inhibition of growth at 150 g/ha (Poa annua) | inhibition of growth at 150 g/ha (Digitaria sanguinalis) | inhibition of growth at 37.5 g/ha (Polygonum humifusum [17]) | inhibition of growth at 37.5 g/ha (Amaranthus retroflexus [18]) | inhibition of growth at 37.5 g/ha (Cyperus iria [25])
4.15: pKi [19]
